Measured values reported in ChEMBL document CHEMBL1275586, “Phenotypic susceptibility to bevirimat in isolates from HIV-1-infected patients without prior exposure to bevirimat” (Antimicrob Agents Chemother, 2010).

Assays:
[1] = test system: Human immunodeficiency virus 1; assay: Antiviral activity against antiretroviral-pretreated PI-resistant Human immunodeficiency virus 1 isolate 10 harboring deletion at T371 of Gag-SP-1 and Gag-Sp-1 V370I, S373P and I376V mutant gene infected in human MT-2 cells by XTT assay relative to wild-type; format: functional, MT2
Procedure, shortened: (§1)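 Patient-derived Gag fragments were pooled as bacterial colonies to keep quasispecies diversity and ligated into the pXXLAI (HIV-1 LAI) backbone. Virus was made by transfecting 293T cells and harvesting supernatant 2 days later. MT-2 cells were infected at 37°C with an inoculum titrated to give an XTT signal-to-noise of 2.5–4.0. Cells were plated into drug dilutions, incubated 5 days at 37°C, and read by XTT absorbance (450−650 nm). EC50 was taken from percent cell death and expressed as fold change versus wild-type LAI.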

[2] = test system: Human immunodeficiency virus 1; assay: Antiviral activity against Human immunodeficiency virus 1 isolate 31 harboring Gag-SP1 V370A, T371S, N372A/T, A374N/T and I376V mutant gene infected in human MT-2 cells by XTT assay relative to wild-type; format: functional, MT2
Procedure, shortened: (§2)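 Patient Gag-protease (SfoI-XmaI) fragments were ligated into the pXXLAI backbone, with colonies pooled to keep quasispecies. Virus came from 293T transfection, harvested at 2 days. MT-2 infection at 37°C used an input giving XTT signal-to-noise of 2.5–4.0 (≈MOI 0.001). Cells at ≈17,000/well with drug dilutions, 5 days, 37°C; XTT 1 h, A450–650. EC50 from % cell death; fold change vs wild-type LAI.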

[3] = test system: Human immunodeficiency virus 1; assay: Antiviral activity against antiretroviral-pretreated PI-resistant Human immunodeficiency virus 1 isolate 24 harboring Gag-capsid V362I mutant gene, Gag-SP-1 V370A, N372T and T375A mutant gene and deletion at T371 in Gag-SP-1 infected in human MT-2 cells by XTT assay relative to wild-type; format: functional, MT2; procedure, shortened: as §1
[4] = test system: Human immunodeficiency virus 1; assay: Antiviral activity against antiretroviral-pretreated PI-resistant Human immunodeficiency virus 1 isolate 7 infected in human MT-2 cells by XTT assay relative to wild-type; format: functional, MT2; procedure, shortened: as §1
[5] = test system: Human immunodeficiency virus 1; assay: Antiviral activity against Human immunodeficiency virus 1 isolate 36 harboring Gag-SP1 […], A374N and T375A mutant gene infected in human MT-2 cells by XTT assay relative to wild-type; format: functional, MT2; procedure, shortened: as §2
[6] = test system: Human immunodeficiency virus 1; assay: Antiviral activity against Human immunodeficiency virus 1 isolate 8 harboring Gag-SP1 V362I mutant infected in human MT-2 cells by XTT-assay relative to wild-type; format: functional, MT2; procedure, shortened: as §2
[7] = test system: Human immunodeficiency virus 1; assay: Antiviral activity against antiretroviral-pretreated Human immunodeficiency virus 1 isolate 12 harboring Gag-capsid G357S and V362I mutant gene infected in human MT-2 cells by XTT assay relative to wild-type; format: functional, MT2; procedure, shortened: as §1
[8] = test system: Human immunodeficiency virus 1; assay: Antiviral activity against antiretroviral-pretreated PI-resistant Human immunodeficiency virus 1 isolate 2 harboring Gag-SP-1 S373A, A374G and T375A mutant gene infected in human MT-2 cells by XTT assay relative to wild-type
[9] = test system: Human immunodeficiency virus 1; assay: Antiviral activity against Human immunodeficiency virus 1 isolates harboring deletion at T371 in Gag-SP-1 relative to wild-type; format: functional
Procedure, shortened: (§3)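 Site-directed mutants were made by two-round overlap PCR into the pXXLAI (HIV-1 LAI) backbone from an individual clone, then transfected into 293T cells, with supernatant harvested at 2 days. MT-2 cells were infected at an input giving an XTT signal-to-noise of 2.5–4.0, plated at ≈17,000 cells/well with drug dilutions, and read by XTT after 5 days. EC50 from % cell death; fold change vs wild-type LAI.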

[10] = test system: Human immunodeficiency virus 1; assay: Antiviral activity against antiretroviral-pretreated PI-resistant Human immunodeficiency virus 1 isolate 1 harboring Gag-Sp-1 S368C, V370A and A374N mutant gene deletion at T371 in Gag-SP-1 infected in human MT-2 cells by XTT assay relative to wild-type; format: functional, MT2; procedure, shortened: as §1
[11] = test system: Human immunodeficiency virus 1; assay: Antiviral activity against antiretroviral-pretreated PI-resistant Human immunodeficiency virus 1 isolate 20 harboring Gag-capsid G357S mutant gene and Gag-SP1 Q369H and I376V mutant gene infected in human MT-2 cells by XTT assay relative to wild-type; format: functional, MT2; procedure, shortened: as §1
[12] = test system: Human immunodeficiency virus 1; assay: Antiviral activity against antiretroviral-pretreated PI-resistant Human immunodeficiency virus 1 isolate 23 harboring Gag-capsid G357S and V362I mutant gene, Gag-SP-1 V370A and T375A mutant gene and deletion at T371 in Gag-SP-1 infected in human MT-2 cells by XTT assay relative to wild-type; format: functional, MT2; procedure, shortened: as §1
[13] = test system: Human immunodeficiency virus 1; assay: Antiviral activity against Human immunodeficiency virus 1 isolates harboring Gag-SP-1 V370A mutant gene relative to wild-type; format: functional; procedure, shortened: as §3
[14] = test system: Human immunodeficiency virus 1; assay: Antiviral activity against Human immunodeficiency virus 1 isolate 6 harboring Gag-SP-1 V370, S373 and A374 mutant infected in human MT-2 cells by XTT-assay relative to wild-type; format: functional, MT2; procedure, shortened: as §2
[15] = test system: Human immunodeficiency virus 1; assay: Antiviral activity against Human immunodeficiency virus 1 LAI Gag-[…] V362I mutant infected in human MT-2 cells by XTT-assay relative to wild-type; format: functional, MT2; procedure, shortened: as §3
[16] = test system: Human immunodeficiency virus 1; assay: Antiviral activity against antiretroviral-pretreated PI-resistant Human immunodeficiency virus 1 isolate 27 harboring infected in human MT-2 cells by XTT assay relative to wild-type
[17] = test system: Human immunodeficiency virus 1; assay: Antiviral activity against Human immunodeficiency virus 1 isolate 33 harboring Gag-SP1 S368G, V370M and S373T mutant gene infected in human MT-2 cells by XTT assay relative to wild-type; format: functional, MT2; procedure, shortened: as §2
[18] = test system: Human immunodeficiency virus 1; assay: Antiviral activity against Human immunodeficiency virus 1 isolate 37 harboring Gag-capsid G357S mutant gene and Gag-SP1 I376V mutant gene infected in human MT-2 cells by XTT assay relative to wild-type; format: functional, MT2; procedure, shortened: as §2
[19] = test system: Human immunodeficiency virus 1; assay: Antiviral activity against Human immunodeficiency virus 1 isolate 1 harboring Gag-SP-1 S368, V370 and deletion at T371 in Gag-SP-1 mutant infected in human MT-2 cells by XTT-assay relative to wild-type; format: functional, MT2; procedure, shortened: as §2
[20] = test system: Human immunodeficiency virus 1; assay: Antiviral activity against antiretroviral-pretreated PI-resistant Human immunodeficiency virus 1 isolate 9 harboring Gag-SP1 T375N and I376V mutant gene infected in human MT-2 cells by XTT assay relative to wild-type; format: functional, MT2; procedure, shortened: as §1
[21] = test system: Human immunodeficiency virus 1; assay: Antiviral activity against antiretroviral-pretreated PI-resistant Human immunodeficiency virus 1 isolate 4 harboring Gag-capsid G357S mutant gene and Gag-Sp-1 N372A, A374T and T375N mutant gene infected in human MT-2 cells by XTT assay relative to wild-type
[22] = test system: Human immunodeficiency virus 1; assay: Antiviral activity against Human immunodeficiency virus 1 isolate 4 harboring Gag-capsid A146P, V159I, V215L, I223G/V, P255A, E312D and G357S mutant gene and protease L10R, S37N, M46L, I62V, L63P, A71V, V82T, L90M and I93L mutant gene infected in human MT-2 cells by XTT-assay relative to wild-type; format: functional, MT2; procedure, shortened: as §2
[23] = test system: Human immunodeficiency virus 1; assay: Antiviral activity against antiretroviral-pretreated PI-resistant Human immunodeficiency virus 1 isolate 6 harboring Gag-SP-1 V370A,S373A and A374T mutant gene infected in human MT-2 cells by XTT assay relative to wild-type; format: functional, MT2; procedure, shortened: as §1

Structure (SMILES): C=C(C)[C@@H]1CC[C@]2(C(=O)O)CC[C@]3(C)[C@H](CC[C@@H]4[C@@]5(C)CC[C@H](OC(=O)CC(C)(C)C(=O)O)C(C)(C)[C@@H]5CC[C@]43C)[C@@H]12 [BEVIRIMAT]
- fold change (FC) [1]: >100
- fold change (FC) [2]: >100
- fold change (FC) [3]: >100
- fold change (FC) [4]: 1
- fold change (FC) [5]: 1.8
- fold change (FC) [6]: >100
- fold change (FC) [7]: >100
- fold change (FC) [8]: >100
- fold change (FC) [9]: 52.2
- fold change (FC) [10]: >100
- fold change (FC) [11]: 2.1
- fold change (FC) [12]: >100
- fold change (FC) [13]: >151.4
- fold change (FC) [14]: 0.4
- fold change (FC) [15]: >100
- fold change (FC) [16]: 36
- fold change (FC) [17]: >100
- fold change (FC) [18]: 4.6
- fold change (FC) [19]: 0.6
- fold change (FC) [20]: 4.7
- fold change (FC) [21]: >100
- fold change (FC) [22]: >100
- fold change (FC) [23]: >100
